Measurements taken from ChEMBL document CHEMBL1139466, “Novel tetralone-derived retinoic acid metabolism blocking agents: synthesis and in vitro evaluation with liver microsomal and MCF-7 CYP26A1 cell assays” (J Med Chem, 2005).
The source made the active and inactive calls. The calls are words filed in the database; no cut-off is given here.

Experiments:
Liver microsomes = test: Inhibition of all-trans retinoic acid metabolism in rat liver microsomes; type: functional, Microsome
Method in brief: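 Rat liver microsomes incubated with [11,12-3H]-atRA (diluted in unlabeled atRA), inhibitor in acetonitrile, NADPH and 50 mM phosphate buffer pH 7.4, duplicate tubes, 30 min at 37 °C with shaking. Extract evaporated and metabolites resolved by C18 radio-HPLC (acetonitrile/1% ammonium acetate/acetic acid 75:25:0.1). IC50 is the average of two experiments.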

Cytochrome P450 26A1 = target: T1, Cytochrome P450 26A1 (Homo sapiens, UniProt O43174); test: Inhibition of CYP26A1 in human MCF7 cells assessed as all-trans retinoic acid metabolism; type: ADME, cell-based
T1 sequence (O43174 whole entry): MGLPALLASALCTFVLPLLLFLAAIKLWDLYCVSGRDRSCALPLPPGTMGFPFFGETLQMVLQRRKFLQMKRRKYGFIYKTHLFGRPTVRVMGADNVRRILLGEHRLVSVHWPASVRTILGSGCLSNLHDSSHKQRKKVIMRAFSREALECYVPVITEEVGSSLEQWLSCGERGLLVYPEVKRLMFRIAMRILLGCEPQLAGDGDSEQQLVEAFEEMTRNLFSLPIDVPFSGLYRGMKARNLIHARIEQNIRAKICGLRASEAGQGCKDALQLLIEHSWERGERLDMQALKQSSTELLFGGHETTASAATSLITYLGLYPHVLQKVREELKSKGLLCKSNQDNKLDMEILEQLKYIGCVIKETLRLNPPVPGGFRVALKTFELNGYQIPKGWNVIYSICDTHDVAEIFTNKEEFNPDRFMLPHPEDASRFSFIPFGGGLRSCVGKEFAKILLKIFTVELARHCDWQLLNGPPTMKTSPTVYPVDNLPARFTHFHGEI
Method in brief: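 Seeded 2.5 × 10^5 per well and allowed 24 h to adhere, then washed with PBS. Fresh medium with inhibitor in acetonitrile plus atRA (final 1 × 10^-7 M, 0.1 μCi [3H]-atRA), 9 h at 37 °C in the dark, duplicate. Stopped with 1% acetic acid. Metabolites separated by radio-HPLC on C18. IC50 is the average of two experiments.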

Structure (SMILES) | IC50 (Liver microsomes) [µM] | IC50 (Cytochrome P450 26A1) [µM] | Activity (Liver microsomes; Microsome)
COc1ccc2c(c1)CCC(Cc1ccc(O)cc1)C2 (configuration not stated) | 2.2 | 25 | 
COc1ccc2c(c1)CCC(Cc1ccccc1C)C2=O (configuration not stated) | 1.8 | 20 | 
Clc1cccc(C(c2ccc3[nH]cnc3c2)n2ccnc2)c1 (configuration not stated) |  |  | Active
O=C1/C(=C/c2ccccc2Br)CCc2cc(O)ccc21 | 2.4 | 20 | 
O=C1c2ccc(O)cc2CCC1Cc1ccccc1-c1ccccc1 (configuration not stated) | 0.5 | 10 | 
CC(=O)N1CCN(c2ccc(OCC3COC(Cn4ccnc4)(c4ccc(Cl)cc4Cl)O3)cc2)CC1 (configuration not stated) [KETOCONAZOLE] | 18 |  | 
Nc1ccc(CC2CCc3cc(O)ccc3C2=O)cc1 (single isomer, unassigned; (+)) | 17.6 | 43 | 
CCC(CC)[C@H](c1ccc(Nc2nc3ccccc3s2)cc1)n1cncn1 | 9 | 0.005 | 
CN(C)c1ccc(/C=C2\CCc3cc(O)ccc3C2=O)cc1 | > 20 | 50 | 
COc1ccc2c(c1)CCC(Cc1cc(C(F)(F)F)ccc1C(F)(F)F)C2=O (configuration not stated) | 18 | 50 | 
O=C1c2ccc(O)cc2CCC1Cc1ccc(O)cc1 (configuration not stated) | 1.5 | 20 | 

Now from value to molecule, other results behind:

IC50 (Liver microsomes) [µM] | IC50 (Cytochrome P450 26A1) [µM] | Structure (SMILES) | Activity (Liver microsomes; Microsome)
> 20 | 20 | O=C1/C(=C/c2ccccc2-c2ccccc2)CCc2cc(O)ccc21 | 
0.8 | 10 | O=C1c2ccc(O)cc2CCC1Cc1ccc(-c2ccccc2)cc1 (configuration not stated) | 
> 20 | 9 | O=C1/C(=C/c2ccc(O)cc2)CCc2cc(O)ccc21 | 
> 20 | 50 | O=C1/C(=C/c2ccc(-c3ccccc3)cc2)CCc2cc(O)ccc21 | 
1.2 | 25 | CN(C)c1ccc(CC2CCc3cc(O)ccc3C2=O)cc1 (configuration not stated) | 
0.4 | 5 | COc1ccc2c(c1)CCC(Cc1ccc(O)cc1)C2=O (configuration not stated) | 
10.2 | 39 | Nc1ccc(CC2CCc3cc(O)ccc3C2=O)cc1 (single isomer, unassigned; (-)) | 
> 20 | 9 | COc1ccc2c(c1)CC/C(=C\c1ccccc1Br)C2=O | 
> 20 | 20 | COc1ccc2c(c1)CC/C(=C\c1ccccc1C)C2=O | 
> 20 | 50 | COc1ccc2c(c1)CC/C(=C\c1cc(C(F)(F)F)ccc1C(F)(F)F)C2=O | 
> 20 | 7 | COc1ccc2c(c1)CC/C(=C\c1ccc(O)cc1)C2=O | 
